Assay results published in ChEMBL document CHEMBL1275429, “Pharmacodynamic characterization of ceftobiprole in experimental pneumonia caused by phenotypically diverse Staphylococcus aureus strains” (Antimicrob Agents Chemother, 2008).

Tests used:
[1] = fT>MIC required for 50% inhibition of methicillin-susceptible Staphylococcus aureus 29213 infection in neutropenic BALB/cAnNCr mouse; type: functional
[2] = fCmax/MIC in neutropenic BALB/cAnNCr mouse plasma infected with Staphylococcus aureus at 1 to 25 mg/kg, sc administered 1 to 5 times/day after 24 hrs by HPLC; type: functional; conditions: route subcutaneous
In short: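 Exposure indices used free plasma drug, correcting with 19% mouse protein binding supplied by the sponsor. The regimens were s.c. 1–25 mg/kg given 1–5 times daily for 24 h to neutropenic mice with S. aureus pneumonia. MICs were determined in triplicate by CLSI broth microdilution. PK came from the single-dose HPLC study.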

[3] = fT>MIC required for 50% inhibition of hospital acquired Staphylococcus aureus 152 infection in neutropenic BALB/cAnNCr mouse; type: functional
Mus musculus [4] = test: Volume of distribution in neutropenic BALB/cAnNCr mouse infected with Staphylococcus aureus at 10 mg/kg, sc administered as single dose after 6 hrs of infection; type: ADME, organism-based; set-up: dose 10 mg/kg, route subcutaneous; conditions: in vivo
In short: (§1)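 Neutropenic female mice (cyclophosphamide i.p. 250 mg/kg day −4, 100 mg/kg day −1) with HA-MRSA 56 pneumonia (oral inoculum, 10^7 CFU/ml in 3% mucin). Single s.c. dose in sterile water. Plasma by intracardiac puncture at 0.25–4 h, six mice per time point, stabilized with citric acid. Assayed by validated HPLC (LOQ 0.01 µg/ml). Parameters from one-compartment analysis.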

Mus musculus [5] = test: Volume of distribution in neutropenic BALB/cAnNCr mouse infected with Staphylococcus aureus at 1 mg/kg, sc administered as single dose after 6 hrs of infection; type: ADME, organism-based; set-up: dose 1 mg/kg, route subcutaneous; conditions: in vivo; in short: as §1
[6] = fAUC/MIC required for 80% inhibition of Staphylococcus aureus infection in neutropenic BALB/cAnNCr mouse; type: functional
Staphylococcus aureus [7] = test: Antimicrobial activity against community acquired methicillin-resistant Staphylococcus aureus 147 infected in BALB/cAnNCr mouse assessed as decrease in bacterial density in lungs at 1 to 25 mg/kg, sc administered as 1 to 5 times/day after 24 hrs […] relative to control; type: functional; conditions: route subcutaneous
In short: (§2)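 Female BALB/cAnNCr mice (7–9 weeks) were made neutropenic with cyclophosphamide i.p. at 250 mg/kg on day −4 and 100 mg/kg on day −1. Under isoflurane, mice received an oral inoculum in 3% mucin/saline, with nostrils blocked until aspiration. Drug (1–25 mg/kg s.c., once to five times daily, water vehicle) or sham started 6 h post-inoculation. Lungs were harvested at 24 h, homogenized and plated on blood and Columbia agar at 35°C. Mean log10 CFU/ml was compared with the 0-h untreated baseline; 5 mice per group.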

[8] = fT>MIC required for 80% inhibition of community acquired methicillin-resistant Staphylococcus aureus 147 infection in neutropenic BALB/cAnNCr mouse; type: functional
In short: (§3)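 Same neutropenic murine pneumonia model, with 24-h lung log10 CFU change (5 mice per group; 1–25 mg/kg s.c., 1–5 times daily). […] ED50, ED80 and stasis exposures were taken from a sigmoid Emax fit for each isolate.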

Staphylococcus aureus [9] = test: Antimicrobial activity against community acquired methicillin-resistant Staphylococcus aureus 144 infected in BALB/cAnNCr mouse assessed as decrease in bacterial density in lungs at 1 to 25 mg/kg, sc administered as 1 to 5 times/day after 24 hrs […] relative to control; type: functional; conditions: route subcutaneous; in short: as §2
[10] = fT>MIC required for 80% inhibition of community acquired methicillin-resistant Staphylococcus aureus 146 infection in neutropenic BALB/cAnNCr mouse; type: functional; in short: as §3
Staphylococcus aureus [11] = test: Antimicrobial activity against hospital acquired methicillin-resistant Staphylococcus aureus 152 infected in BALB/cAnNCr mouse assessed as decrease in bacterial density in lungs at 1 to 25 mg/kg, sc administered as 1 to 5 times/day after 24 hrs […] relative to control; type: functional; conditions: route subcutaneous; in short: as §2
[12] = AUC (0 to infinity) in neutropenic BALB/cAnNCr mouse infected with Staphylococcus aureus at 2.5 mg/kg, sc administered as single dose after 6 hrs of infection; type: ADME, organism-based; set-up: time infinity, dose 2.5 mg/kg, route subcutaneous; conditions: plasma
In short: (§4)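 Female BALB/cAnNCr mice (7-9 weeks, 15-22 g) made neutropenic with cyclophosphamide, 250 mg/kg i.p. on day -4 and 100 mg/kg i.p. on day -1. Infected by oral aspiration of HA-MRSA 56 (10^7 CFU/ml in 3% mucin/saline). Single s.c. dose in sterile water given 6 h post-challenge. Plasma (EDTA, citric acid-stabilized) taken at 0.25-4 h, six mice per time point. Assayed by validated HPLC (LOQ 0.01 µg/ml); one-compartment analysis.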

[13] = AUC (0 to infinity) in neutropenic BALB/cAnNCr mouse infected with Staphylococcus aureus at 10 mg/kg, sc administered as single dose after 6 hrs of infection; type: ADME, organism-based; set-up: time infinity, dose 10 mg/kg, route subcutaneous; conditions: plasma; in short: as §1
Staphylococcus aureus [14] = test: Antimicrobial activity against community acquired methicillin-resistant Staphylococcus aureus 146 infected in BALB/cAnNCr mouse assessed as decrease in bacterial density in lungs at 1 to 25 mg/kg, sc administered as 1 to 5 times/day after 24 hrs […] relative to control; type: functional; conditions: route subcutaneous; in short: as §2
[15] = AUC (0 to infinity) in neutropenic BALB/cAnNCr mouse infected with Staphylococcus aureus at 25 mg/kg, sc administered as single dose after 6 hrs of infection; type: ADME, organism-based; set-up: time infinity, dose 25 mg/kg, route subcutaneous; conditions: plasma; in short: as §1
[16] = Tmax in neutropenic BALB/cAnNCr mouse infected with Staphylococcus aureus at 1 mg/kg, sc administered as single dose after 6 hrs of infection; type: ADME, organism-based; set-up: dose 1 mg/kg, route subcutaneous; conditions: in vivo; in short: as §1
[17] = Elimination half life in neutropenic BALB/cAnNCr mouse infected with Staphylococcus aureus at 2.5 mg/kg, sc administered as single dose after 6 hrs of infection; type: ADME, organism-based; set-up: dose 2.5 mg/kg, route subcutaneous; conditions: in vivo; in short: as §4

Nc1nc(/C(=N/O)C(=O)N[C@@H]2C(=O)N3C(C(=O)O)=C(/C=C4\CCN([C@@H]5CCNC5)C4=O)CS[C@H]23)ns1 [CEFTOBIPROLE]
fT>MIC [1]: 14.8% | fCmax/MIC [2]: 1 | fT>MIC [3]: 14% | Vd (Mus musculus [4]): 0.38 L/kg | Vd (Mus musculus [5]): 0.19 L/kg | fAUC/MIC [6]: 3 | log10cfu (Staphylococcus aureus [7]): 3.2 | fT>MIC [8]: 21.6% | log10cfu (Staphylococcus aureus [9]): 2.9 | fT>MIC [10]: 6% | log10cfu (Staphylococcus aureus [11]): 3.8 | AUC(0-inf) [12]: 2570 ng·h/mL | AUC(0-inf) [13]: 15800 ng·h/mL | log10cfu (Staphylococcus aureus [14]): 3.6 | AUC(0-inf) [15]: 35200 ng·h/mL | Tmax [16]: 28.8 min | half-life [17]: 27 min
